Assay results as given in paper PMC5519669 (Forensic Toxicology, 2017).
“Also recorded” adds a separate entry of the source.

Columns and labels:
male rats = assay: Rectal body temperature; assay type: in vivo, rat; conditions: 3 mg/kg i.p.; for Hypothermic effect compared to vehicle injection: 3 mg/kg; for Mean rectal body temperature versus vehicle: at 15 and 30 min and 1, 2, and 4 h post-injection
Outline: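 Male Long–Evans rats (49 days old, jugular-catheterised, n = 4/group) were housed singly in metabolic cages and given test compound i.p. at 3 mg/mL in 7.8% polysorbate 80/92.2% saline at 1 mL/kg, with a vehicle group. Rectal temperature was taken by digital thermometer 15 min pre-dose and 15, 30 min, 1, 2, 4, 8, 24 h post-dose. Analysis used mixed two-factor ANOVA, then Dunnett's tests versus vehicle per time point.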

[1] = Clearance in rat liver microsome incubation; assay type: in vitro ADME; conditions: for half-life at 1 µM / microsomal CLint at 1 µM: male, Sprague-Dawley, rat, pooled rat liver microsomes, pH 7.4; for Parent compound after incubation: rat liver microsome incubations, after 3 h incubations; for ER (extraction ratio) / CLH (estimated hepatic clearance) / CLint (estimated intrinsic clearance): rat liver microsomes; for CLH (estimated hepatic clearance): from CLint and liver blood flow; for CLint (estimated intrinsic clearance): scaled to whole-liver dimensions
[2] = Clearance in human liver microsome incubation; assay type: in vitro ADME; conditions: for Parent compound after incubation: human liver microsome incubations, after 3 h incubations; for ER (extraction ratio) / CLH (estimated hepatic clearance) / CLint (estimated intrinsic clearance): human liver microsomes; for CLH (estimated hepatic clearance): from CLint and liver blood flow; for CLint (estimated intrinsic clearance): scaled to whole-liver dimensions
[3] = Rat plasma kinetics after intraperitoneal injection; assay type: in vivo; conditions: for AUC(0-inf) / AUC(0-t) / Cmax / half-life: 3 mg/kg; for half-life: non-compartmental analysis; for Untransformed parent compound in plasma: 24 h post-dosing
[4] = male, human, pooled human liver microsomes, pH 7.4
[5] = male, Long-Evans, rat, plasma, ip
[6] = male, Long-Evans, rat, plasma, ip, Half-life, rat plasma, 3 mg/kg i.p.

SMILES	Hypothermic effect compared to vehicle injection (male rats)	Mean rectal body temperature versus vehicle (male rats)	half-life at 1 µM [1]	microsomal CLint at 1 µM [1]	Parent compound after incubation [1]	ER (extraction ratio) [1]	CLH (estimated hepatic clearance) [1]	CLint (estimated intrinsic clearance) [1]	Parent compound after incubation [2]	ER (extraction ratio) [2]	CLH (estimated hepatic clearance) [2]	CLint (estimated intrinsic clearance) [2]	half-life at 1 µM [2, 4]	AUC(0-inf) [3, 5]	AUC(0-t) [3, 5]	Cmax [3, 5]	half-life [3, 6]	Untransformed parent compound in plasma ([3]; rat plasma, 3 mg/kg i.p.)	further results
CC(C)(NC(=O)c1cn(CCCCCF)c2ccccc12)c1ccccc1 [5F-CUMYL-PICA, 1-(5-fluoropentyl)-N-(2-phenylpropan-2-yl)-1H-indole-3-carboxamide]	produced hypothermic effects; also recorded: moderate hypothermic effects	significant hypothermic effects	1.19 min	580 µL/min/mg	still detectible	0.95	52.44 mL/min/kg body wt.	1048.24 mL/min/kg body wt.	still detectible	0.96	19.15 mL/min/kg body wt.	453.05 mL/min/kg body wt.	1.77 min	0.843 µg·h/mL	0.582 µg·h/mL	0.0653 µg/mL	720 min	detectible	microsomal CLint at 1 µM [2, 4]: 390 µL/min/mg
CCCCCn1cc(C(=O)NC(C)(C)c2ccccc2)c2ccccc21 [CUMYL-PICA, 1-pentyl-N-(2-phenylpropan-2-yl)-1H-indole-3-carboxamide]	produced hypothermic effects; also recorded: moderate hypothermic effects	significantly reduced	2.24 min	310 µL/min/mg	still detectible	0.91	50.22 mL/min/kg body wt.	556.88 mL/min/kg body wt.	still detectible	0.87	17.43 mL/min/kg body wt.	135.46 mL/min/kg body wt.	5.92 min	1.21 µg·h/mL	1.09 µg·h/mL	0.131 µg/mL	420 min	detectible	CL/F (observed apparent clearance) ([3]; rat plasma, 3 mg/kg i.p.): 43.31 mL/min/kg body wt.; half-life ([3]; rat plasma, 3 mg/kg i.p.): 436 min
